Compounds with a hit are over-represented: about 5.5% of the library has one in this group of screens.
HSV replic up: HSV replication enhancement; HSV replication augmentation in cells, fold increase; 0.005% of 220,000 active; maximum fold increase; in the data active = maximum fold increase above about 1.5; inconclusive = no clear call, values can overlap the other calls; tested in PC3 cells
STAT1 blocker: reduces IFN-gamma driven STAT1 reporter signal. 0.35% of 200,000 active. NIH 3T3 STAT1-luciferase reporter, luminescence. inhibition, % at 5.5 µM;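 active = inhibition above a set limit, the mean inhibition across all tested compounds plus 3 SD, cut at about 34% in these data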;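 note: 0% = IFN-gamma with DMSO and 100% = IFN-gamma with 300 µM nifuroxazide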
STAT3 inh: inhibitors of IL-6 induced STAT3 signaling; U3A cells, IL-6 STAT3-luciferase reporter, luminescence; host cell line lacks STAT1; inhibition, % at 5.5 µM; AID 862; 0.89% of 190,000 active;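 active = inhibition above the mean inhibition across all screened compounds plus 3 SD, cut at about 44% in these data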;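 note: 0% = DMSO only wells and 100% = 100 µM nifuroxazide control wells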
KCC2 mod: modulators of human KCC2 chloride dependent transport; AID 1456; B-score of Tl+ flux slope (higher = more flux/activation; lower = inhibition) at 10 µM; 2.2% of 190,000 active; KCC2 cells, thallium flux FluoZin-2 fluorescence;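 active = thallium flux slope and its plate-corrected score both differing from the plate sample mean at a set confidence after two filtering rounds, in either direction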;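 note: slope of fluorescence scaled to starting intensity during 10 to 20 s after thallium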
Target sequence (Q9H2X9 whole entry, looked up): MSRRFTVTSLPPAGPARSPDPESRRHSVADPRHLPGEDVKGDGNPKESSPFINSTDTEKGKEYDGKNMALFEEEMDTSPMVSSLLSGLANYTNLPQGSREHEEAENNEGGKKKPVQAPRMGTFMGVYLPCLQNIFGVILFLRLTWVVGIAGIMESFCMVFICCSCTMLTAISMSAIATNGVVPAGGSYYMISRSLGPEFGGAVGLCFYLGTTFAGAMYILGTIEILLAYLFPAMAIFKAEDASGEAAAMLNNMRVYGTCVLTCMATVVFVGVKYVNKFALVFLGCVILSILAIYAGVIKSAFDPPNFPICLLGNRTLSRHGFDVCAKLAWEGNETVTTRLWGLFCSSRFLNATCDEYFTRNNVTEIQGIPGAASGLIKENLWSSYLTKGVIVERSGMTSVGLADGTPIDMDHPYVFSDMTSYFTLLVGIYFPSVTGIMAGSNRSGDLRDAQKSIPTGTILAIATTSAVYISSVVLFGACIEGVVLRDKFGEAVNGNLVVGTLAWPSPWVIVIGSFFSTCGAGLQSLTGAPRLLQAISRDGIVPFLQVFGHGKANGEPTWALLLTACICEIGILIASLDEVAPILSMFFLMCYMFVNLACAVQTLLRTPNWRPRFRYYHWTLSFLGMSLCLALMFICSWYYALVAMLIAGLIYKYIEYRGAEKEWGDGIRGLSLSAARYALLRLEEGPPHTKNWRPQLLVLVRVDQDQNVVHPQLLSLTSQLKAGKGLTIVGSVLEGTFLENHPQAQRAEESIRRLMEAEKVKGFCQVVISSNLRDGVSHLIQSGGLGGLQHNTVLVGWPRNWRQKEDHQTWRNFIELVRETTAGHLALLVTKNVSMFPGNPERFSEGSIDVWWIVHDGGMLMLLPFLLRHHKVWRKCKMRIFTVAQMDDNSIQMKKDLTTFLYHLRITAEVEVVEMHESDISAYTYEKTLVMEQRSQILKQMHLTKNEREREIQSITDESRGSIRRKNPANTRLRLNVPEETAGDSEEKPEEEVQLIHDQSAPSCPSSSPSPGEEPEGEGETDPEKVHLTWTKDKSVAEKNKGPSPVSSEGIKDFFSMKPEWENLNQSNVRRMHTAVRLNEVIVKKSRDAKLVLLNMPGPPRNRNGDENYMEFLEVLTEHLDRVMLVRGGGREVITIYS
STAT1 activator: activators of IFN-gamma induced STAT1 signaling | 2.6% of 200,000 active | AID 932 | activation (% of control), % at 5.5 µM | NIH 3T3 STAT1-luciferase reporter, luminescence; 100% = IFN-gamma alone, no compound;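 active = activation above the screen-wide mean activation plus 3 SD, cut at about 130% in these data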;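 note: raw ratio to IFN-gamma control signal so 100% means no change and 0% no light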
STAT3 act: increases IL-6 driven STAT3 reporter signal; 0.91% of 190,000 active; activation (% of control), % at 5.6 µM; U3A cells, IL-6 STAT3-luciferase reporter, luminescence; 100% = signal with IL-6 EC80 alone;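 active = activation above the screen-wide mean of compound activation plus 3 SD, cut at about 130% in these data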;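 note: 0% = background luminescence of wells with medium and substrate only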
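Material: STAT3-luciferase reporter U3A cells; Probe or stimulus: IL-6 (33 ng/mL); Incubation: compound pre-incubation 1 h before IL-6, then 6 h stimulation at 37 °C; Technique: luminescence from STAT3-driven luciferase reporter; Evaluation: % activation versus median of IL-6-stimulated wells; Controls: IL-6-only high control.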
KCC2 secondary: KCC2 (human) modulation, secondary assay. shares compounds with KCC2 mod. HEK293-KCC2, thallium flux, FluoZin2 fluorescence; active compounds read high. normalised thallium flux (F/F0 slope) at 10 µM. 15% of 3,700 active;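 active = thallium flux slope above the same plate's solvent-only control mean plus 3 SD; inconclusive = the two replicate wells disagree; inactive = no significant difference from solvent-only control wells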
KCC2 bumet counter: thallium flux persisting under bumetanide in KCC2 cells, counter-screen secondary assay; HEK293-KCC2 + bumetanide/ouabain, thallium flux FluoZin2; active compounds read high; shares compounds with KCC2 mod; normalized thallium flux at 10 µM; 49% of 3,700 active;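 active = thallium entry rate above the same plate's blocked-transporter control wells by more than 3 SD; inconclusive = the two repeat wells disagree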;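 note: raw slope of fluorescence over initial fluorescence between 10 and 20 s after thallium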
KCC2 secondary2: confirmation of human KCC2 transport modulators; 23% of 3,700 active; normalized thallium flux at 10 µM; HEK293-KCC2, thallium flux FluoZin2 fluorescence; actives lie on both sides; F/F0 rise rate, 10–20 s post-thallium; shares compounds with KCC2 mod;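 active = thallium flux slope more than 3 SD above or below the plate's solvent-only control mean, mostly below; inconclusive = the two repeat wells disagreed; inactive = no significant shift from solvent-only controls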;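 note: raw slope with 0.1% DMSO as baseline and bumetanide as block control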
HEK counter1: parental HEK flux effect, counter-screen; 46% of 3,700 active; HEK293 parental cells, thallium flux FluoZin2, ouabain; baseline-ratio fluorescence slope, 10–20 s after thallium; shares compounds with KCC2 mod; thallium flux rate (normalised fluorescence) at 10 µM; AID 1716;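 active = thallium flux rate significantly above the same plate's solvent-only control wells, beyond their mean plus 3 SD; inconclusive = the two replicate wells gave conflicting results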
KCC2 ouabain: confirmation of human KCC2 modulators with ouabain; 48% of 3,700 active; AID 1717; HEK293-KCC2, thallium flux FluoZin2 fluorescence; bidirectional: low = inhibitor, high = activator; shares compounds with KCC2 mod; raw Tl+ flux slope (below DMSO = inhibition, above = activation) at 10 µM;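 active = thallium flux slope beyond 3 SD from same-plate DMSO control mean in most replicates, usually higher, sometimes lower; inconclusive = repeat tests gave conflicting results; inactive = no significant difference from controls in most replicates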;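 note: slope of initial-normalized fluorescence between seconds 10 and 20 after thallium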
HEK counter2: counter-screen for KCC2 modulators: effect in parental HEK293 cells; shares compounds with KCC2 mod; thallium flux FluoZin-2 fluorescence slope; thallium flux slope at 10 µM; 33% of 3,700 active; AID 1718;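 active = thallium flux slope above the same plate's solvent-control mean plus 3 SD in both duplicate wells; inconclusive = duplicate wells that disagreed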;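 note: run without ouabain in cells lacking the KCC2 cotransporter; slope of fluorescence scaled to its starting value between 10 and 20 s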
The depositor's hits bear a star; i = inactive; ? = inconclusive; . = not tested or not shown.

SMILES	HSV replic up	STAT1 blocker	STAT3 inh	KCC2 mod	STAT1 activator	STAT3 act	KCC2 secondary	KCC2 bumet counter	KCC2 secondary2	HEK counter1	KCC2 ouabain	HEK counter2
O=C(Nc1ccccc1)c1cccc(S(=O)(=O)N2CCCCC2)c1	i	9	14	-0.16	91	92	.	.	.	.	.	.
O=C(CSc1nc2ccccc2s1)N/N=C/c1ccco1	i	4	-3	-0.29	96	103	.	.	.	.	.	.
NC(=O)C1CCN(C(=S)NCCc2ccccc2)CC1	i	-2	14	4.6*	101	92	0.0065	0.0052	0.033	0.009	0.021	0.012
COc1ccc(/C=C/C(=O)NC(=S)NNC(=O)c2c(-c3ccccc3)noc2C)cc1	i	0	5	7.1*	100	94	0.013*	0.037*	0.033	0.018*	?	0.012*
N#Cc1cccc(NC(=O)Nc2cccs2)c1	i	7	19	-0.64	94	87	.	.	.	.	.	.
Cc1nonc1C1CCCN1C(=O)c1cc(COc2ccc(F)cc2Cl)on1 (centres undefined)	i	-12	21	.	111	87	0.016	0.004	0.024*	?	0.013	0.0099
O=C(NC(=S)NC1CCCC1)c1ccccc1Br	i	-11	-7	8.8*	110	106	0.013*	0.055*	0.037	0.022*	?	0.015*
O=S1(=O)N=C(N2CCN(Cc3ccccc3)CC2)c2ccccc21	i	4	-11	-6*	97	112	0.0065	0.0044	0.024*	0.008	?	0.011
N#Cc1c(SCC(=O)O)nc(N2CCCCC2)c2c1CCCC2	i	-1	12	-3.2*	101	92	0.012	0.0062	0.033	0.0064	0.02	0.011
CC(CCc1ccccc1)NC(=O)C1CCCN(c2nnc(-n3cccc3)s2)C1 (centres undefined)	i	3	3	-4.4*	97	102	0.0064	0.0049	0.03	0.008	0.015*	0.011
CCOc1ccc(N(CCCCO)C(=S)NC(=O)c2ccc(C)c(Br)c2)cc1	i	-1	14	13*	99	94	0.0076	0.049*	0.044*	0.029*	0.046*	0.033*
O=C(NNC(=O)C1CC2CCC1C2)c1sc2ccccc2c1Cl (centres undefined)	i	-33	26	9.5*	130*	80	0.01	0.041*	0.031	0.019*	0.025	0.012*
O=C(Nc1nc2ccc(S(=O)(=O)N3CCOCC3)cc2s1)c1cccs1	i	-4	1	0.67	102	103	.	.	.	.	.	.
c1ccc(-c2n[nH]c3ccccc23)cc1	i	2	3	-2.9*	99	101	0.0077	0.0061	0.03	0.0066	0.02	0.0096
O=C(O)c1ccc(-n2cc(-c3cc4ccccc4oc3=O)[nH]c2=S)cc1	i	-17	7	-0.99	116	101	.	.	.	.	.	.
Cc1cccc(-c2n[nH]c(=S)n2/N=C/c2cccs2)c1	i	.	.	41*	.	.	0.019*	0.08*	0.034	0.054*	0.054*	0.016*
CCCOc1ccc(/C=C/C(=O)NCc2ccccc2)cc1	.	-3	16	-0.71	103	90	.	.	.	.	.	.
O=C(Cc1cccs1)Nc1ccc(S(=O)(=O)N2CCCC2)cc1	i	0	5	-3.7*	98	98	0.0077	0.006	0.035	0.004	0.02	0.011
CC(C)(C)NC(=S)NC1CC1	i	.	.	0.58	.	.	.	.	.	.	.	.
N/C(=N\OC(=O)c1ccc(Cl)cc1Cl)c1ccccc1	i	-9	42	-0.046	108	72	.	.	.	.	.	.
Cc1cc(C)c2c(N)c(C(=O)NN3CC(=O)N(c4ccccc4)CC3=O)sc2n1	i	.	.	1.3	.	.	.	.	.	.	.	.
O=C(O)c1ccc(N2CC3CC(C2)c2cccc(=O)n2C3)c(NS(=O)(=O)c2cccc(C(F)(F)F)c2)c1 (centres undefined)	i	-5	9	0.022	104	102	.	.	.	.	.	.
COc1ccc(C2CC(c3ccccc3)n3nc(NC(=O)c4cccs4)nc3N2)cc1 (centres undefined)	.	-2	10	-3.3*	102	94	0.0073	0.0067	0.032	0.0078	0.018	0.011
Cc1cccc(C)c1-n1cccc1/C=C1/C(=N)N2C(=NC1=O)SN=C2S(C)(=O)=O	i	2	10	-4.5*	98	97	0.0074	0.0062	0.034	0.0065	0.015*	0.011
CS(=O)(=O)Nc1cccc(C2=NN(S(C)(=O)=O)C(c3ccccc3)C2)c1 (centres undefined)	i	2	16	-0.63	96	94	.	.	.	.	.	.
SMILES	HSV replic up	STAT1 blocker	STAT3 inh	KCC2 mod	STAT1 activator	STAT3 act	KCC2 secondary	KCC2 bumet counter	KCC2 secondary2	HEK counter1	KCC2 ouabain	HEK counter2
Cc1ccc(CCc2nnc(SCC(=O)Nc3cc(Cl)ccc3Cl)n2-c2ccccc2)o1	i	5	-19	-4.7*	96	120	0.0083	0.005	0.031	0.0064	0.026	0.0095
Cc1nn(Cc2ccccc2)c(C)c1NC(=O)c1noc2c1CCc1ccccc1-2	i	1	34	-4.7*	99	78	0.0098	?	0.035	0.0078	?	0.011
Cc1ccc(N(C)S(=O)(=O)c2cccc(C(=O)Oc3ccc4c(C)cc(=O)oc4c3)c2)cc1	i	3	6	-0.38	97	103	.	.	.	.	.	.
O=C(Nc1ccc(S(=O)(=O)Nc2ccc(Cl)cc2)cc1)C1CCCO1 (centres undefined)	i	11	30	-0.085	90	78	.	.	.	.	.	.
CCOc1ccc(Nc2nc(Cc3nnc(SCC(=O)O)o3)cs2)cc1	i	0	6	.	100	100	0.005	0.005	0.027	0.0077	0.015*	0.011
CC(C)(C)C1CCc2onc(C(=O)NC3CCCC3)c2C1 (centres undefined)	i	-2	18	0.67	101	88	.	.	.	.	.	.

From PubChem BioAssay
